Data set [1] relates to K562. Briefly: Potency index, ratio of vinylamycin IC50 to compound IC50 for human K562 cells. The format is functional.
A short description of data set [2]: Stability of the compound at -20 degreeC incubated for one month. Particulars: 730.5 h. The format is physicochemical.
Data set [3] relates to MCF7. Briefly: Cytotoxicity against human MCF7 cells incubated for 72 hrs under normoxic condition by MTT assay. The format is functional, cell-based. Particulars: MCF7, 72 h. The procedure, abridged:
(§1)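 MCF-7 cells seeded at 2 × 10^4 cells/100 µL in duplicate and preincubated 24 h. Serial dilutions added, then 72 h at 20% O2 (normoxia) or 1% O2 (hypoxia, modular chamber). Viability by MTT under normoxia. Values are mean ± SD of three independent experiments.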

Data set [4] deals with K562. The data set can be described thus: Cytotoxicity against human K562 cells measured after 72 hrs by MTT assay. Particulars: K562, 72 h. In kind it is functional, cell-based.
Data set [5] relates to MCF7. Briefly: Selectivity index, ratio of IC50 for human MCF7 cells under hypoxic condition to IC50 for human MCF7 cells under normoxic condition. The format is functional. Summed up:
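Index computed as IC50(hypoxia)/IC50(normoxia) in MCF-7 cells, each from a 72 h MTT assay at 1% or 20% O2.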

Data set [6] has as its system MCF7. Briefly: Cytotoxicity against human MCF7 cells incubated for 72 hrs under hypoxic condition by MTT assay. To be noted: MCF7, 72 h. In kind it is functional, cell-based. Summed up: as §1
For orientation: Formazan colour is commonly taken as a measure of viable cells.

Data set [7] concerns Staphylococcus aureus. Briefly: Antibacterial activity against Staphylococcus aureus measured after 24 hrs by turbidimetric based microdilution method. In kind it is functional. The procedure, abridged: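 S. aureus grown 18 h at 37 °C in MH broth, diluted 50-fold and regrown to OD600 0.8–1.0, then diluted ten-fold serially to about 1 × 10^4 CFU/mL. Compounds two-fold serially diluted, 64 to 0.0625 µg/mL. MIC read by visual turbidity after 24 h at 37 °C.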
In general terms: Broth dilution looks for growth in wells or tubes with falling amounts of substance.

Data set [8] in a line: Half life in Sprague-Dawley rat plasma at 1 mg/ml by HPLC analysis. The format is ADME, cell-free. The procedure, abridged: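 SD rat plasma diluted to 50% in water, prewarmed to 37 °C. 40 µL of a 1 mg/mL ACN stock added per 1 mL plasma. Samples taken at 0–1440 min, proteins precipitated with ACN containing internal standard, centrifuged. Supernatant quantified by C18 HPLC using the internal standard method.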

Values after ≈ are worked out from the molar mass of the structure shown. Structures can show the parent of a compound that is named as a salt.

A word on the IC50: it is the midpoint of a concentration-inhibition curve. As usually defined, the MIC is the smallest concentration in the dilution series that meets the test's criterion for growth inhibition. Read a low MIC as a more susceptible organism. By half-life is commonly meant how long it takes for the measured level to halve.

As for `C=C1/C=C/C(=O)N[C@@H](C)C(=O)N[C@H](C(C)C)C(=O)O[C@H]([C@@H](C)CCCCCC)[C@@H](CCO[Si](c2ccccc2)(c2ccccc2)C(C)(C)C)C(=O)N1`, the “Ratio IC50” value in data set [1] is reported as 4; in data set [5], 1.37. Moreover, the Stability result in data set [2] was “Stable”. For the same compound, the IC50 in data set [3] was determined as 5.11 µM; in data set [4], 1.27 µM; in data set [6], 7.02 µM.

Turning to `Cc1ccc(NC(=O)c2ccc(CN3CCN(C)CC3)cc2)cc1Nc1nccc(-c2cccnc2)n1` [IMATINIB MESYLATE], it took 0.31 µM to reach half-maximal inhibition in data set [4] (IC50).

Turning to `C=C1/C=C/C(=O)N[C@@H](C)C(=O)N[C@H](C(C)C)C(=O)O[C@H]([C@@H](C)CCC)[C@@H](CCO)C(=O)N1`, the IC50 was > 20 µM in data set [3], > 50 µM in data set [4] and > 20 µM in data set [6].

`C=C1/C=C/C(=O)N[C@H](C)C(=O)N[C@@H](C(C)C)C(=O)O[C@@H]([C@H](C)CCCCCC)[C@H](CCOCc2ccc(OC)cc2)C(=O)N1`: the Stability entry in data set [2] was “Stable”. The same compound showed an IC50 in data set [4] of 2.49 µM.

As for `C=C1/C=C/C(=O)N[C@H](C)C(=O)N[C@@H](C(C)C)C(=O)O[C@@H]([C@H](C)CCCCCC)[C@H](CCOC(=O)[C@H](Cc2ccccc2)NC(=O)OC(C)(C)C)C(=O)N1`, the Stability entry in data set [2] was “Stable”. Besides, the IC50 in data set [4] worked out at 5.95 µM.

On to `C#CCCCC(=O)OCC[C@@H]1C(=O)NC(=C)/C=C/C(=O)N[C@H](C)C(=O)N[C@@H](C(C)C)C(=O)O[C@H]1[C@H](C)CCCCCC`, for which the Stability entry in data set [2] was “Stable”. The same compound showed an IC50 in data set [4] of 8 µM.

For `C=C1/C=C/C(=O)N[C@H](C)C(=O)N[C@@H](C(C)C)C(=O)O[C@@H]([C@H](C)CCCCCC)[C@H](CCOC(=O)CCCCCCCCCCCCCCCCC)C(=O)N1`, in data set [2], the Stability result is listed as “Stable”. For the same compound, the IC50 in data set [4] is > 50 µM.

Consider `Nc1ccn([C@@H]2O[C@H](CO)[C@@H](O)C2(F)F)c(=O)n1` [GEMCITABINE], for which the IC50 in data set [3] was 0.57 µM; in data set [6] it was 8.9 µM. For the same compound, the “Ratio IC50” value in data set [5] turned out to be 15.6.

In the case of `C=C1/C=C/C(=O)N[C@H](C)C(=O)N[C@@H](C(C)C)C(=O)O[C@@H]([C@H](C)CCCCCC)[C@H](CCOC(=O)OC(C)(C)C)C(=O)N1`, the Stability entry in data set [2] is reported as “Stable”. In data set [4], this compound returned an IC50 of 5.43 µM.

In turn, `O=C(O)c1cn(C2CC2)c2cc(N3CCNCC3)c(F)cc2c1=O` [CIPROFLOXACIN] registered an MIC in data set [7] of 0.5 µg/mL (≈ 1.51 µM).

As for `CCCCCC[C@@H](C)[C@@H]1OC(=O)[C@H](C(C)C)NC(=O)[C@@H](C)NC(=O)/C=C/[C@H](CO)NC(=O)[C@H]1CCOCc1ccc(OC)cc1`, the Stability result in data set [2] is “Stable”. Moreover, the IC50 in data set [4] came out at 21.4 µM.

Consider `C=C1/C=C/C(=O)N[C@@H](C)C(=O)N[C@H](C(C)C)C(=O)O[C@H]([C@H](C)CCCCCC)[C@@H](CCO[Si](c2ccccc2)(c2ccccc2)C(C)(C)C)C(=O)N1`, for which the “Ratio IC50” value is 3 in data set [1] and 0.9 in data set [5]. The Stability result in data set [2] is “Stable”. In addition, the values for the IC50 in data set [3], in data set [4] and in data set [6] were 2.98 µM, 1.78 µM and 2.69 µM, respectively.

On to `C=C1/C=C/C(=O)N[C@@H](C)C(=O)N[C@H](C(C)C)C(=O)O[C@@H]([C@H](C)CCCCCC)[C@H](CCOCc2ccc(OC)cc2)C(=O)N1`, for which, in data set [2], the Stability entry was “Stable”. In addition, the IC50 stood at 10.1 µM in data set [3], 4.6 µM in data set [4] and 7.98 µM in data set [6]. The “Ratio IC50” value in data set [5] is given as 0.79.

`C=C1/C=C/C(=O)N(C)CC(=O)N[C@@H]([C@H](O)C(=O)OC)C(=O)O[C@@H]([C@H](C)CCCCCCCCCCCC(C)C)[C@H](C)C(=O)N1`: the values for the 50% inhibitory concentration (IC50) in data set [3] and in data set [6] were 0.32 µM and 0.12 µM, respectively. Also, the “Ratio IC50” value in data set [5] worked out at 0.38.

Take `C=C1/C=C/C(=O)N[C@H](C)C(=O)N[C@@H](C(C)C)C(=O)O[C@@H]([C@H](C)CCCCCC)[C@H](CCOC(=O)CP(=O)(OCC)OCC)C(=O)N1`: in data set [2], the Stability entry is on record as “Stable”. The IC50 in data set [4] is 7.9 µM.

Turning to `C=C1/C=C/C(=O)N(C)CC(=O)N[C@@H](C(C)C)C(=O)O[C@@H]([C@H](C)CCCCCC)[C@H](CCO[Si](c2ccccc2)(c2ccccc2)C(C)(C)C)C(=O)N1`, in data set [7], the minimal inhibitory concentration (MIC) was > 64 µg/mL. For the same compound, the half-life at 1 mg/ml in data set [8] is 20.1 h. In data set [2], the Stability entry is listed as “Stable”. The same compound returned an IC50 in data set [4] of 0.4 µM.

`C=C1/C=C/C(=O)N[C@@H](C)C(=O)N[C@H](C(C)C)C(=O)O[C@@H]([C@H](C)CCCCCC)[C@H](CCO[Si](c2ccccc2)(c2ccccc2)C(C)(C)C)C(=O)N1`: the Stability entry in data set [2] is “Stable”. For the same compound, the results for the IC50 in data set [3], in data set [4] and in data set [6] were 3.75 µM, 0.88 µM and 2.93 µM, respectively. Moreover, the “Ratio IC50” value in data set [5] is given as 0.78.

Turning to `C=C1/C=C/C(=O)NC(C)C(=O)NC(C(C)C)C(=O)O[C@@H]([C@H](C)CCCCCC)[C@H](CCOCc2ccccc2)C(=O)N1` (single isomer, unassigned), the Stability entry in data set [2] is listed as “Stable”. Moreover, in data set [4], half-maximal inhibition (IC50) was put at 3.06 µM.

Consider `CCCCCC[C@@H](C)[C@@H]1OC(=O)[C@H](C(C)C)NC(=O)[C@@H](C)NC(=O)/C=C/[C@H](CO)NC(=O)[C@H]1CCOCc1ccccc1`, for which the Stability entry in data set [2] was “Stable”. Besides, half-maximal inhibition in data set [4] (IC50) required 33.6 µM.

Turning to `C=C1/C=C/C(=O)N[C@@H](C)C(=O)N[C@H](C(C)C)C(=O)OC([C@@H](C)CCC)[C@@H](CCOCc2ccc(OC)cc2)C(=O)N1` (single isomer, unassigned), in data set [2], the Stability result is “Stable”. This compound also yielded an IC50 in data set [4] of 13.7 µM.

In the case of `C=C1/C=C/C(=O)N(C)CC(=O)N[C@@H]([C@H](O)C(N)=O)C(=O)O[C@@H]([C@H](C)CCCCCCCCCCCC(C)C)[C@H](C)C(=O)N1`, the results for the IC50 in data set [3] and in data set [6] were 0.3 µM and 0.08 µM, respectively. Moreover, in data set [5], the “Ratio IC50” value was 0.27.

Regarding `C=C1/C=C/C(=O)N[C@H](C)C(=O)N[C@@H](C(C)C)C(=O)O[C@@H]([C@H](C)CCCCCC)[C@H](CCOC(=O)CC(c2ccccc2)(c2ccccc2)c2ccccc2)C(=O)N1`, the Stability entry in data set [2] is listed as “Stable”. For the same compound, the IC50 in data set [4] worked out at 3.79 µM.

Turning to `C=C1/C=C/C(=O)NCC(=O)N[C@@H](C(C)C)C(=O)O[C@@H]([C@H](C)CCCCCC)[C@H](CCO[Si](c2ccccc2)(c2ccccc2)C(C)(C)C)C(=O)N1`, the entries for the “Ratio IC50” value in data set [1] and in data set [5] were 2 and 1.34, respectively. In addition, the Stability entry in data set [2] is given as “Stable”. The IC50 amounted to 3.49 µM in data set [3], 2.31 µM in data set [4] and 4.69 µM in data set [6].

For `C=C1/C=C/C(=O)N[C@H](C)C(=O)N[C@@H](C(C)C)C(=O)O[C@@H]([C@H](C)CCCCCC)[C@H](CCOC(=O)C23CC4CC(CC(C4)C2)C3)C(=O)N1`, the Stability result in data set [2] was “Stable”. Besides, the IC50 in data set [4] was found to be 7.72 µM.

As for `C#CCCCCCCCCC(=O)OCC[C@@H]1C(=O)N[C@@H](CO)/C=C/C(=O)N[C@H](C)C(=O)N[C@@H](C(C)C)C(=O)O[C@H]1[C@H](C)CCCCCC`, the Stability entry in data set [2] was “Stable”. The IC50 in data set [4] was found to be 17.9 µM.
